Measured values reported in ChEMBL document CHEMBL4028901, “Novel Antitubercular 6-Dialkylaminopyrimidine Carboxamides from Phenotypic Whole-Cell High Throughput Screening of a SoftFocus Library: Structure-Activity Relationship and Target Identification Studies” (J Med Chem, 2017).
In brackets after ≈: the same amount, converted by molar mass.

Tested on: Mycobacterium tuberculosis
Experiment: Antibacterial activity against Mycobacterium bovis BCG grown in 7H9 medium after 6 days by resazurin-based fluorescent method
Format: functional
Conditions: variant bovis BCG, 144 h
In short: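 M. bovis BCG at 10⁵ CFU/ml in 7H9 with 0.025% tyloxapol and 2% glucose. Compounds tested as 10 two-fold dilutions from 50 μM. Incubated 6 days at 37 °C, then resazurin added for a further 48 h. Endpoint fluorescence read at excitation 530 nm, emission 590 nm.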

`CN1CCN(c2ccc(NC(=O)c3cc(N(CCCN)Cc4ccccc4)ncn3)cc2)CC1` gave an MIC of 18.6 µM (≈ 8.55 µg/mL).
